According to ChEMBL document CHEMBL1121617, “Antihypertensive ureidopiperidines” (1980):
Activity calls are given as the source filed them. The calls are words filed in the database; no cut-off is given here.

How the values were obtained:
Rattus norvegicus [1] = test: The percent fall in systolic blood pressure at 1.5 / 4 hr after peroral administration of 40 mg/kg in conscious renal hypertensive rats (RHR).; type: functional, Artery; settings: route oral
How it was run: (§1)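 Conscious renal hypertensive rats, four per group, dosed orally. Starting systolic pressures were 160–200 mmHg. Percentage fall in systolic pressure was taken at 1.5 and/or 4 h after dosing. Falls under 10% were scored as ±.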

Rattus norvegicus [2] = test: The percent fall in systolic blood pressure at 1.5 / 4 hr after peroral administration of 10 mg/kg in DOCA/saline hypertensive rats at 6 h; Non significant, p>0.05; type: functional, organism-based; parameters: dose 10 mg/kg; settings: Artery, at 10 mg/kg
How it was run: (§2)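 DOCA/saline hypertensive rats, four per group, dosed orally at 50, 25 or 10 mg/kg. Mean starting systolic pressure was recorded for each group. Systolic pressure was then read 2, 6 and 24 h after dosing and reported as percentage fall from the starting value.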

Rattus norvegicus [3] = test: The percent fall in systolic blood pressure at 1.5 / 4 hr after peroral administration of 25 mg/kg in DOCA/saline hypertensive rats at 24 hr; type: functional, Artery; settings: route oral; how it was run: as §2
Rattus norvegicus [4] = test: The percent fall in systolic blood pressure at 1.5 / 4 hr after peroral administration of 25 mg/kg in DOCA/saline hypertensive rats at 2 hr; type: functional, Artery; settings: route oral; how it was run: as §2
Rattus norvegicus [5] = test: The percent fall in systolic blood pressure at 1.5 / 4 hr after peroral administration of 50 mg/kg in DOCA/saline hypertensive rats at 24 hr; type: functional, Artery; settings: route oral; how it was run: as §2
Rattus norvegicus [6] = test: The percent fall in systolic blood pressure at 1.5 / 4 h after peroral administration of 50 mg/kg in DOCA/saline hypertensive rats at 2 hr; type: functional, Artery; settings: route oral
Rattus norvegicus [7] = test: The percent fall in systolic blood pressure at 1.5 / 4 hr after peroral administration of 10 mg/kg in DOCA/saline hypertensive rats at 24 hr; Non significant, p>0.05; type: functional, organism-based; parameters: dose 10 mg/kg; settings: Artery, at 10 mg/kg; how it was run: as §2
Rattus norvegicus [8] = test: The percent fall in systolic blood pressure at 1.5 / 4 hr after peroral administration of 10 mg/kg in DOCA/saline hypertensive rats at 2 hr; type: functional, Artery; settings: route oral; how it was run: as §2
Rattus norvegicus [9] = test: The percent fall in systolic blood pressure at 1.5 / 4 hr after peroral administration of 50 mg/kg in DOCA/saline hypertensive rats at 6 hr; type: functional, Artery; settings: route oral
Rattus norvegicus [10] = test: Starting systolic blood pressure at dose of 10 mg/kg; type: functional, Artery; how it was run: as §2
Rattus norvegicus [11] = test: Starting systolic blood pressure at dose of 25 mg/kg; type: functional, Artery; how it was run: as §2
Rattus norvegicus [12] = test: Starting systolic blood pressure at dose of 50 mg/kg in rat; type: functional, Artery
How it was run: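 Mean systolic blood pressure before dosing for each group of four DOCA/saline hypertensive rats given 50 mg/kg orally. It indicates how far hypertension was established.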

Rattus norvegicus [13] = test: The percent fall in systolic blood pressure at 1.5 / 4 hr after peroral administration of 25 mg/kg in DOCA/saline hypertensive rats at 6 hr; type: functional, Artery; settings: route oral; how it was run: as §2
Rattus norvegicus [14] = test: Percent fall in systolic blood pressure at 1.5 / 4 hr after peroral administration of 50 mg/kg in DOCA/saline hypertensive rats at 6 h; Non significant; type: functional, organism-based; parameters: dose 50 mg/kg; settings: Artery, at 50 mg/kg
Rattus norvegicus [15] = test: The percent fall in systolic blood pressure after peroral administration of 50 mg/kg in DOCA/saline hypertensive rats at 24 hr; settings: route oral
Rattus norvegicus [16] = test: The percent fall in systolic blood pressure at 1.5 / 4 hr after peroral administration of 50 mg/kg in conscious renal hypertensive rats (RHR).; type: functional, Artery; settings: route oral
How it was run: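 Conscious renal hypertensive rats, four per group, with starting systolic pressures of 160-200 mmHg, were given a single oral dose. The value is the percentage fall in systolic pressure at 1.5 h, 4 h, or both after dosing. Falls below 10% are reported as ±.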

Rattus norvegicus [17] = test: The percent fall in systolic blood pressure at 1.5 / 4 hr after peroral administration of 75 mg/kg in conscious renal hypertensive rats (RHR).; type: functional, Artery; settings: route oral; how it was run: as §1
Rattus norvegicus [18] = test: The percent fall in systolic blood pressure at 1.5 / 4 hr after peroral administration of 25 mg/kg in DOCA/saline hypertensive rats at 24 hr; Non significant, p>0.05; type: functional, organism-based; parameters: dose 25 mg/kg; settings: Artery, at 25 mg/kg
Rattus norvegicus [19] = test: The percent fall in systolic blood pressure at 1.5 / 4 hr after peroral administration of 10 mg/kg in DOCA/saline hypertensive rats at 24 hr; Non significant; type: functional, organism-based; parameters: dose 10 mg/kg; settings: Artery, at 10 mg/kg
Rattus norvegicus [20] = test: The percent fall in systolic blood pressure at 1.5 / 4 hr after peroral administration of 10 mg/kg in DOCA/saline hypertensive rats at 6 hr; type: functional, Artery; settings: route oral; how it was run: as §2
Rattus norvegicus [21] = test: The percent fall in systolic blood pressure at 1.5 / 4 hr after peroral administration of 50 mg/kg in DOCA/saline hypertensive rats at 2 hr; Non significant; type: functional, organism-based; parameters: dose 50 mg/kg; settings: Artery, at 50 mg/kg
Rattus norvegicus [22] = test: The percent fall in systolic blood pressure at 1.5 / 4 h after peroral administration of 50 mg/kg in conscious DOCA/saline hypertensive rats at 24 hr; Non significant; type: functional, organism-based; parameters: dose 50 mg/kg; settings: Artery, at 50 mg/kg; how it was run: as §2
Rattus norvegicus [23] = test: The percent fall in systolic blood pressure at 1.5 / 4 hr after peroral administration of 10 mg/kg in DOCA/saline hypertensive rats at 24 hr; type: functional, Artery; settings: route oral

Structure (SMILES)	Fall (Rattus norvegicus [4])	Fall (Rattus norvegicus [5])	Fall (Rattus norvegicus [6])	Fall (Rattus norvegicus [8])	Fall (Rattus norvegicus [9])	SP (Rattus norvegicus [10])	SP (Rattus norvegicus [11])	SP (Rattus norvegicus [12])	Fall (Rattus norvegicus [13])	other results
O=C(NC(=O)c1ccccc1)NC1CCN(CCc2c[nH]c3ccccc23)CC1	51%	38%	49%	36%	49%	178 mmHg	171 mmHg	179 mmHg	48%	Activity (Rattus norvegicus [1]): 48; Fall (Rattus norvegicus [2]): Not significant; Fall (Rattus norvegicus [3]): 21%; Fall (Rattus norvegicus [7]): Not significant
COc1ccccc1OCC(O)CN1CCC(NC(=O)Nc2ccccc2)CC1 (stereo unspecified)	–	–	27%	–	–	–	–	212 mmHg	–	Fall (Rattus norvegicus [14]): Not significant; Fall (Rattus norvegicus [15]): -27%
O=C(CCCN1CCC(NC(=S)Nc2ccccc2)CC1)c1ccccc1	–	–	–	–	–	–	–	–	–	Activity (Rattus norvegicus [16]): 20
Cc1cccc(C)c1NC(=O)NC1CCN(CCc2c[nH]c3ccccc23)CC1	–	–	–	–	–	–	–	–	–	Activity (Rattus norvegicus [17]): <10
O=C(Nc1ccc(Cl)c(Cl)c1)NC1CCN(CCCC(=O)c2ccccc2)CC1	–	–	35%	–	35%	–	–	169 mmHg	–	Fall (Rattus norvegicus [15]): 18%
O=C(NC1CCN(CCc2c[nH]c3ccccc23)CC1)c1ccccc1 [INDORAMIN]	25%	38%	41%	33%	45%	197 mmHg	178 mmHg	198 mmHg	29%	Activity (Rattus norvegicus [1]): 38; Fall (Rattus norvegicus [18]): inactive; Fall (Rattus norvegicus [19]): inactive; Fall (Rattus norvegicus [20]): 31%
O=C(Nc1cccc(C(F)(F)F)c1)NC1CCN(CCc2c[nH]c3ccccc23)CC1	–	–	–	–	–	–	–	208 mmHg	–	Fall (Rattus norvegicus [21]): Not significant; Fall (Rattus norvegicus [14]): Not significant; Fall (Rattus norvegicus [22]): Not significant
CN(C(=O)Nc1ccccc1)C1CCN(CCc2c[nH]c3ccccc23)CC1	44%	26%	–	–	–	168 mmHg	180 mmHg	174 mmHg	38%	Fall (Rattus norvegicus [3]): 20%; Fall (Rattus norvegicus [6]; 50 mg/kg): 54%; Fall (Rattus norvegicus [9]; 50 mg/kg): 52%
O=C(NC(=O)c1cccs1)NC1CCN(CCCC(=O)c2ccc(F)cc2)CC1	35%	21%	49%	48%	45%	171 mmHg	174 mmHg	179 mmHg	28%	Fall (Rattus norvegicus [18]): Not significant; Fall (Rattus norvegicus [20]): 36%; Fall (Rattus norvegicus [23]): 16%
